Type in all cases: functional
The test system of one assay is Micrococcus luteus. Put plainly: Antibacterial activity against Micrococcus luteus ATCC 9341 after 20 hrs by MTT assay. To be noted: ATCC 9341, 20 h. The gist of the method: (§1)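 Overnight cultures in nutrient broth at 37 °C, diluted to ca. 10⁵ cells/mL in fresh medium. Compounds from 1 mg/mL MeOH stocks dried in wells, redissolved in DMSO plus broth and culture, then twofold serial dilutions in bacterial suspension. Plates held 20 h at 37 °C in moist atmosphere; 0.25% aqueous MTT added, 4 h further incubation; living bacteria seen as violet turbidity.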
(In general: Formazan colour is commonly taken as a measure of viable cells.)

For another assay, the system named is Bacillus cereus. Put plainly: Antibacterial activity against Bacillus cereus ATCC 10702 after 20 hrs by MTT assay. The settings on record: ATCC 10702, 20 h. The gist of the method: as §1
The test system of a further assay is Staphylococcus aureus. Put plainly: Antibacterial activity against Staphylococcus aureus ATCC 25923 after 20 hrs by MTT assay. To be noted: ATCC 25923, 20 h. In outline:
as §1

For assay [1], the system named is Staphylococcus epidermidis. As to the kind of experiment: Antibacterial activity against Staphylococcus epidermidis ATCC 12228 after 20 hrs by MTT assay. The settings on record: ATCC 12228, 20 h. The gist of the method: as §1

This passage reports MIC results from ChEMBL document CHEMBL1157987, “Acylated flavonol glycosides from leaves of Stenochlaena palustris” (1999).

Converted amounts (≈) assume the structure as drawn. Some results are limits rather than exact numbers.

Usually MIC stands for the least concentration at which growth counts as inhibited. A higher MIC goes with a need for much substance. Turning to `O=C(/C=C/c1ccc(O)cc1)OC[C@H]1O[C@@H](Oc2c(-c3ccc(O)cc3)oc3cc(O)cc(O)c3c2=O)[C@H](O)[C@@H](OC(=O)/C=C/c2ccc(O)cc2)[C@@H]1O`, the minimum inhibitory concentration (MIC) (against Micrococcus luteus; in the assay on Bacillus cereus; against Staphylococcus aureus; in assay [1]) was more than 256 mg/L in each case.
`COc1cc(/C=C/C(=O)OC[C@H]2O[C@@H](Oc3c(-c4ccc(O)cc4)oc4cc(O)cc(O)c4c3=O)[C@H](O)[C@@H](OC(=O)/C=C\c3ccc(O)cc3)[C@@H]2O)ccc1O` [STENOPALUSTROSIDE B]: the MIC amounted to 16 mg/L (≈ 20.8 µM) against Micrococcus luteus, 8 mg/L (≈ 10.4 µM) against Bacillus cereus, 32 mg/L (≈ 41.5 µM) in the assay on Staphylococcus aureus and 64 mg/L (≈ 83 µM) in assay [1].
As for `O=C(/C=C\c1ccc(O)cc1)OC[C@H]1O[C@@H](Oc2c(-c3ccc(O)cc3)oc3cc(O)cc(O)c3c2=O)[C@H](O)[C@@H](OC(=O)/C=C\c2ccc(O)cc2)[C@@H]1O` [STENOPALUSTROSIDE A], the minimal inhibitory concentration (MIC) in the assay with Micrococcus luteus stood at 8 mg/L (≈ 10.8 µM); against Bacillus cereus, 4 mg/L (≈ 5.4 µM); with Staphylococcus aureus it was 16 mg/L (≈ 21.6 µM); in assay [1], 2 mg/L (≈ 2.7 µM).
For `COc1cc(/C=C/C(=O)OC[C@H]2O[C@@H](Oc3c(-c4ccc(O)cc4)oc4cc(O)cc(O)c4c3=O)[C@H](O)[C@@H](OC(=O)/C=C/c3ccc(O)cc3)[C@@H]2O)ccc1O`, in that order: more than 256 mg/L, more than 256 mg/L, more than 256 mg/L and more than 256 mg/L.
The like results for `COc1cc(C(O)C(CO)Oc2ccc(/C=C/C(=O)OC[C@H]3O[C@@H](Oc4c(-c5ccc(O)cc5)oc5cc(O)cc(O)c5c4=O)[C@H](O)[C@@H](OC(=O)/C=C/c4ccc(O)cc4)[C@@H]3O)cc2OC)ccc1O` (some centres not stated) [STENOPALUSTROSIDE E] were, in that order, more than 256 mg/L, more than 256 mg/L, more than 256 mg/L and more than 256 mg/L.
`O=C(/C=C/c1ccc(O)cc1)OC[C@H]1O[C@@H](Oc2c(-c3ccc(O)cc3)oc3cc(O)cc(O)c3c2=O)[C@H](O)[C@@H](O)[C@@H]1O` [TILIROSIDE]: the MIC (against Micrococcus luteus; in the assay with Bacillus cereus; with Staphylococcus aureus; in assay [1]) was more than 256 mg/L each time.
For `O=C(N[C@H](CO)[C@H](O)c1ccc([N+](=O)[O-])cc1)C(Cl)Cl` [CHLORAMPHENICOL], the MIC in the assay on Micrococcus luteus was found to be 2 mg/L (≈ 6.19 µM); in the assay with Bacillus cereus, 2 mg/L (≈ 6.19 µM); with Staphylococcus aureus, 4 mg/L (≈ 12.4 µM); in assay [1], 4 mg/L (≈ 12.4 µM).
In the case of `O=C(/C=C/c1ccc(O)cc1)O[C@@H]1[C@@H](O)[C@H](Oc2c(-c3ccc(O)cc3)oc3cc(O)cc(O)c3c2=O)O[C@H](CO)[C@H]1O`, the MIC (with Micrococcus luteus; against Bacillus cereus; against Staphylococcus aureus; in assay [1]) was more than 256 mg/L each time.
